The record followed here is ChEMBL document CHEMBL1129983, “Synthesis and structure-activity relationships of carboxylated chalcones: a novel series of CysLT1 (LTD4) receptor antagonists” (J Med Chem, 1997).

In one assay the target is T1, Cysteinyl leukotriene receptor 1 (Cavia porcellus) (UniProt Q2NNR5).
T1 sequence (whole entry): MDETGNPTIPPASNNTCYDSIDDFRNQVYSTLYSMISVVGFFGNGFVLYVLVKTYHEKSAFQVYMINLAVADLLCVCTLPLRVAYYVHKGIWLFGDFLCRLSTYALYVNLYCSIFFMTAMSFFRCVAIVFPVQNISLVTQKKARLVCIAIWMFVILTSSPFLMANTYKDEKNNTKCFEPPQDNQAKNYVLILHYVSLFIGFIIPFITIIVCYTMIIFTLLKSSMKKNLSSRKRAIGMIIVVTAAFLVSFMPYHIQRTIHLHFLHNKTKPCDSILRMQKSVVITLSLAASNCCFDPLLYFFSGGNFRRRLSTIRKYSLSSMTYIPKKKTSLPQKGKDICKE
The experiment in a line: Percent inhibition against Cysteinyl leukotriene D4 receptor in guinea pig lung membranes using [3H]LTD4 4 at 10 e-5 M. In kind it is cell membranes. The settings on record: Membrane. In outline: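 Same [3H]LTD4 (0.2 nM) filtration binding with guinea pig lung membranes, PIPES pH 7.5, 22 °C, 30 min. Percent inhibition = (maximum binding − counts at highest drug concentration) / maximum binding × 100.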
`O=C(O)c1ccc(O)c(C(=O)/C=C/c2ccccc2OCc2ccc3ccccc3n2)c1` displayed an inhibition of 18%. In turn, `O=C(O)c1ccc(O)c(C(=O)/C=C/c2ccccc2OCc2ccccc2)c1` had an inhibition of 0%. On the same count and under the same terms, for `N#Cc1ccc(O)c(C(=O)/C=C/c2cccc(OCc3ccc4ccccc4n3)c2)c1` the value was 38%; for `CCCCOc1ccc(C(=O)O)cc1C(=O)/C=C/c1ccc(OCc2ccc3ccccc3n2)cc1`, 42%.

For the molecule `CCOC(=O)c1ccc(O)c(C(=O)/C=C/c2ccc(OCc3ccc4ccccc4n3)cc2)c1`, the inhibition is 16%.

In turn, `N#Cc1ccc(C(=O)/C=C/c2cccc(OCc3ccc4ccccc4n3)c2)cc1` gave an inhibition of 7%. For the molecule `O=C(O)c1ccc(O)c(C(=O)/C=C/c2ccc(OCc3ccccc3)cc2)c1`, the inhibition was found to be 23%. `O=C(/C=C/c1ccc(OCc2ccc3ccccc3c2)cc1)c1cc(-c2nn[nH]n2)ccc1O` displayed an inhibition of 4%. Molecule `N#Cc1ccc(C(=O)/C=C/c2ccc(OCc3ccc4ccccc4n3)cc2)cc1` came in with an inhibition of 9%.

Another assay relates to Cavia porcellus. The experiment in a line: Inhibition of LTD4 induced increase of vascular permeability after injection of 10 ng/site at […] intraperitoneally. In kind it is functional.
Conditions: not given
With `O=C(Nc1cccc2c(=O)cc(-c3nnn[nH]3)oc12)c1ccc(OCCCCc2ccccc2)cc1`, the Inhibition turned out to be 100%.

The subject of a further assay is Cavia porcellus. Description: Inhibition of LTD4 induced increase of vascular permeability after injection of 10 ng/site at 10 mg/kg intraperitoneally. Conditions: ip, route intraperitoneal. Format: functional. In outline: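 Male Hartley guinea pigs (~300 g), fasted 24 h with water available, dosed ip at 10 mg/kg in 0.5% carboxymethylcellulose or saline. One hour later Evans blue 50 mg/kg iv, then LTD4 intradermally on the back. Dorsal skin removed 30 min later, dye extracted and quantified. Reported as percent inhibition versus control.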
Molecule `O=C(O)c1cccc(C(=O)/C=C/c2cccc(/C=C/c3ccc4ccccc4n3)c2)c1O` gave an inhibition in vivo at 10 mg/kg of less than 10%. The molecule `O=C(/C=C/c1ccc(OCc2ccc3ccccc3n2)cc1)c1cc(-c2nn[nH]n2)ccc1O` gave an inhibition in vivo at 10 mg/kg of 72%.

As for `O=C(O)c1cc(Cl)cc(C(=O)/C=C/c2cccc(/C=C/c3ccc4ccccc4n3)c2)c1O`, the inhibition in vivo at 10 mg/kg is less than 10%.

The species entered for another assay is Cavia porcellus. The experiment in a line: Inhibition of LTD4 induced contraction of guinea pig ileum. Format: functional.
Conditions: not given
In outline:
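Male guinea pig ileum segments (2 cm), 20 mL organ bath, Tyrode's with atropine and pyrilamine (10⁻⁶ M each), 29 °C, 95% O2/5% CO2, 1.0 g resting tension, isotonic recording. Compounds in DMSO (10⁻⁵ to 3 × 10⁻⁹ M) preincubated 30 min; indomethacin 10⁻⁶ M added 10 min before 10⁻⁸ M LTD4. IC50 from percent inhibition across concentrations.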
In turn, `O=C(O)c1cccc(C(=O)/C=C/c2cccc(/C=C/c3ccc4ccccc4n3)c2)c1O` displayed an IC50 of 52 nM. Same read-out and setting: for `O=C(/C=C/c1cccc(/C=C/c2ccc3ccccc3n2)c1)c1cc(OCc2nn[nH]n2)ccc1O` the value was 23 nM. On to `O=C(/C=C/c1ccc(OCc2ccc3ccccc3n2)cc1)c1cc(-c2nn[nH]n2)ccc1O`, for which the IC50 was 240 nM. In turn, `O=C(O)c1cc(Cl)cc(C(=O)/C=C/c2cccc(/C=C/c3ccc4ccccc4n3)c2)c1O` showed an IC50 of 360 nM. The same measure, in the same setting: the result for `O=C(/C=C/c1cccc(/C=C/c2ccc3ccccc3n2)c1)c1cc(-c2nn[nH]n2)ccc1O` reads 46 nM; that for `Cn1c(COc2ccc(/C=C/C(=O)c3cc(-c4nn[nH]n4)ccc3O)cc2)nc2ccccc21`, 190 nM.

For a further assay, the species on record is Cavia porcellus. The experiment in a line: Inhibition of ovalbumin-induced contraction (10 ng/mL) of guinea pig trachea at 10 uM. Format: functional.
Conditions: not given
In outline: (§1)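 Ovalbumin-sensitized male Hartley guinea pigs (2 mg ip, ≥2 weeks prior). Tracheal ring strips in Krebs with 3 µM indomethacin, 37 °C, 95% O2/5% CO2, 0.5 g tension, 60 min equilibration. Drug 10 µM preincubated 30 min, then ovalbumin challenge for 20–60 min, followed by 10 µM carbachol. Antigen response expressed as percent of the carbachol contraction.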
For the molecule `CCCc1c(OCC(O)COc2ccc3c(=O)cc(C(=O)O)oc3c2CCC)ccc(C(C)=O)c1O` (stereo not given) [FPL-55712], the Inhibition was 38%. Consider `O=C(/C=C/c1cccc(/C=C/c2ccc3ccccc3n2)c1)c1cc(OCc2nn[nH]n2)ccc1O`, for which the Inhibition is given as 0%.

The species entered for the next assay is Cavia porcellus. Description: Inhibition of ovalbumin-induced contraction (10 ng/mL) of guinea pig trachea at 10 uM. In kind it is functional.
Conditions: not given
In outline:
as §1
Take `O=C(O)c1cccc(C(=O)/C=C/c2cccc(/C=C/c3ccc4ccccc4n3)c2)c1O`: the Inhibition was 0%. Same read-out and setting: the result for `O=C(/C=C/c1ccc(OCc2ccc3ccccc3n2)cc1)c1cc(-c2nn[nH]n2)ccc1O` reads 52%. With `O=C(Nc1cccc2c(=O)cc(-c3nnn[nH]3)oc12)c1ccc(OCCCCc2ccccc2)cc1`, the Inhibition turned out to be 80%.

The next assay deals with Cysteinyl leukotriene receptor 1 (Cavia porcellus). The experiment in a line: Displacement of [3H]LTD4 from Cysteinyl leukotriene D4 receptor in guinea pig lung membranes.
Conditions: not given
`CCOCCn1c(COc2ccc(/C=C/C(=O)c3cc(-c4nn[nH]n4)ccc3O)cc2)nc2ccccc21` registered a Kd of 527 nM. On the same count and under the same terms, for `O=C(O)c1ccc(O)c(C(=O)/C=C/c2ccc3ccccc3n2)c1` the value was 11100 nM; for `O=C(O)c1cccc(C(=O)/C=C/c2cccc(/C=C/c3ccc4ccccc4n3)c2)c1O`, 26 nM. As to `O=C(O)COc1ccc(C(=O)/C=C/c2cccc(/C=C/c3ccc4ccccc4n3)c2)c(O)c1`, the Kd is 204 nM. In turn, `COc1ccc(C(=O)O)cc1C(=O)/C=C/c1ccc(OCc2ccc3ccccc3n2)cc1` showed a Kd of 188 nM. Still for that read-out and setting: the result for `O=C(O)c1cc(Br)cc(C(=O)/C=C/c2ccc(OCc3ccc4ccccc4n3)cc2)c1O` reads 2100 nM; that for `O=C(O)c1cc(F)cc(C(=O)/C=C/c2ccc(OCc3ccc4ccccc4n3)cc2)c1O`, 396 nM; that for `CCOCCn1c(COc2cccc(/C=C/C(=O)c3cc(-c4nn[nH]n4)ccc3O)c2)nc2ccccc21`, 8850 nM.

`O=C(/C=C/c1cccc(OCc2ccc3ccccc3n2)c1)c1cc(-c2nn[nH]n2)ccc1O` came in with a Kd of 209 nM. In turn, `O=C(O)c1ccc(O)c(C(=O)/C=C/c2ccc(/C=C/c3ccc4ccccc4n3)cc2)c1` gave a Kd of 585 nM. On the same count and under the same terms, for `O=C(/C=C/c1cccc(/C=C/c2ccc3ccccc3n2)c1)c1cc(Cl)cc(-c2nn[nH]n2)c1O` the value was 828 nM; for `O=C(O)c1ccc(C(=O)/C=C/c2ccc(OCc3ccc4ccccc4n3)cc2)c(O)c1`, 1210 nM. The molecule `N#Cc1cc(Cl)cc(C(=O)/C=C/c2cccc(/C=C/c3ccc4ccccc4n3)c2)c1O` had a Kd of 449 nM. Same read-out and setting: for `O=C(/C=C/c1ccc(OCc2nccs2)cc1)c1cc(-c2nn[nH]n2)ccc1O` the value was 233 nM; for `O=C(O)c1cc(Br)cc2c(=O)cc(-c3ccc4ccccc4n3)oc12`, 14800 nM; for `O=C(O)c1cc(Br)cc(C(=O)/C=C/c2cccc(OCc3ccc4ccccc4n3)c2)c1O`, 205 nM.

In turn, `O=C(/C=C/c1cccc(OCc2ccc3ccccc3c2)c1)c1cc(-c2nn[nH]n2)ccc1O` displayed a Kd of 19200 nM.

Molecule `N#Cc1ccc(O)c(C(=O)/C=C/c2ccc(OCc3ccc4ccccc4n3)cc2)c1` registered a Kd of 4310 nM. Still for that read-out and setting: for `O=C(O)c1cccc(C(=O)/C=C/c2ccc(OCc3ccc4ccccc4n3)cc2)c1O` the value was 307 nM; for `O=C(/C=C/c1cccc(/C=C/c2ccc3ccccc3n2)c1)c1cc(-c2nn[nH]n2)ccc1O`, 21 nM. The molecule `O=C(O)c1cc(F)cc(C(=O)/C=C/c2cccc(/C=C/c3ccc4ccccc4n3)c2)c1O` displayed a Kd of 140 nM.

Molecule `O=C(O)COc1ccc(O)c(C(=O)/C=C/c2cccc(/C=C/c3ccc4ccccc4n3)c2)c1` came in with a Kd of 175 nM. The molecule `O=C(O)c1ccc(C(=O)/C=C/c2cccc(OCc3ccc4ccccc4n3)c2)c(O)c1` displayed a Kd of 928 nM.

In turn, `CCOCCn1c(COc2ccc(/C=C/C(=O)c3ccc(C(=O)O)cc3O)cc2)nc2ccccc21` showed a Kd of 62400 nM. Still for that read-out and setting: the result for `COC(=O)c1ccc(OC)c(C(=O)/C=C/c2ccc(OCc3ccc4ccccc4n3)cc2)c1` reads 357 nM; that for `CC(C)(C)c1cc(C(=O)O)c(O)c(C(=O)/C=C/c2cccc(/C=C/c3ccc4ccccc4n3)c2)c1`, 208 nM. With `O=C(/C=C/c1ccc(OCc2ccc3ccc(Cl)cc3n2)cc1)c1cc(-c2nn[nH]n2)ccc1O`, the Kd was found to be 196 nM.

`CCOCCn1c(COc2cccc(/C=C/C(=O)c3cc(Cl)cc(C(=O)O)c3O)c2)nc2ccccc21` had a Kd of 10500 nM.

On to `O=C(O)c1cc(Cl)cc(C(=O)/C=C/c2ccc(OCc3ccc4ccccc4n3)cc2)c1O`, for which the Kd worked out at 732 nM. Regarding `O=C(O)c1cccc(C(=O)/C=C/c2ccc(/C=C/c3ccc4ccccc4n3)cc2)c1O`, the Kd stood at 200 nM. In turn, `O=C(/C=C/c1ccc(/C=C/c2ccc3ccc(Cl)cc3n2)cc1)c1cc(-c2nn[nH]n2)ccc1O` registered a Kd of 239 nM.
